Data set [1] has as its system Rattus norvegicus. The data set can be described thus: Cmax as total radioactivity in female Sprague-Dawley rat plasma at 5 mg/kg, iv administered as single dose by LC/MS/MS analysis. It is filed as ADME, organism-based. As to conditions: in vivo. Also on record: dose 5 mg/kg, dosed compound name [14C]Sunitinib, route intravenous. The method in brief: (§1)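 Single dose of [14C]sunitinib L-malate as free base, 50 µCi/kg. IV dose was 5 mg/kg by tail vein in 5 females. Oral dose was 15 mg/kg by gavage in 3 females and 3 males. Total radioactivity was by scintillation counting. […] Cmax was read from raw data, t½ by log-linear regression, AUC by linear trapezoidal rule.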

In another data set the test system is Kidney. The data set can be described thus: Drug concentration in female Lister Hooded pigmented rat kidney assessed as radioactivity per gram of tissue at 20 mg/kg administered as single dose via gastric gavage measured after 72 hrs by autoradiographic analysis. It counts as ADME, organism-based. On the set-up: dose 20 mg/kg, dosed compound name [14C]Sunitinib. To be noted: in vivo, po. The method in brief:
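Lister Hooded (pigmented) rats, ca 7-8 weeks old, acclimated 7 days, given [14C]sunitinib L-malate by gastric gavage at 20 mg/kg (15 mg freebase/kg, 100 µCi/kg). One male and one female killed by CO2 at 24, 72, 168 and 336 h. Carcasses frozen in solid CO2/hexane and embedded in frozen cellulose. 30 µm sagittal cryosections were freeze-dried. Tissue radioactivity measured by quantitative whole-body autoradiography against calibration standards, with background subtracted.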

Data set [2] in a line: Drug concentration in female albino rat uterus assessed as radioactivity per gram of tissue at 20 mg/kg administered as single dose via gastric gavage measured after 24 hrs by autoradiographic analysis. It counts as ADME, organism-based. Also on record: dose 20 mg/kg, dosed compound name [14C]Sunitinib. To be noted: in vivo, po.
A further data set has as its system Liver. The data set can be described thus: Drug concentration in male Lister Hooded pigmented rat liver assessed as radioactivity per gram of tissue at 20 mg/kg administered as single dose via gastric gavage measured after 168 hrs by autoradiographic analysis. Also on record: dose 20 mg/kg, dosed compound name [14C]Sunitinib. It counts as ADME, organism-based. As to conditions: in vivo, po.

Data set [3] can be described thus: Drug recovery in feces of male cynomolgus monkey at 6 mg/kg, po administered as single dose during 0 to 336 hrs by liquid scintillation counting. It counts as ADME, organism-based, Macaca fascicularis. As to conditions: in vivo. Also on record: dose 6 mg/kg, dosed compound name [14C]Sunitinib, route oral.
The subject of data set [4] is Small intestine. Description: Drug concentration in male Lister Hooded pigmented rat small intestine assessed as radioactivity per gram of tissue at 20 mg/kg administered as single dose via gastric gavage measured after 168 hrs by autoradiographic analysis. It counts as ADME, organism-based. On the set-up: dose 20 mg/kg, dosed compound name [14C]Sunitinib. To be noted: in vivo, po.

The nature of data set [5]: Drug concentration in male Lister Hooded pigmented rat preputial gland assessed as radioactivity per gram of tissue at 20 mg/kg administered as single dose via gastric gavage measured after 72 hrs by autoradiographic analysis. On the set-up: dose 20 mg/kg, dosed compound name [14C]Sunitinib. To be noted: in vivo, po. It counts as ADME, organism-based.
Data set [6] can be described thus: Drug concentration in male Lister Hooded pigmented rat testis assessed as radioactivity per gram of tissue at 20 mg/kg administered as single dose via gastric gavage measured after 24 hrs by autoradiographic analysis. It is filed as ADME, organism-based. On the set-up: dose 20 mg/kg, dosed compound name [14C]Sunitinib. As to conditions: in vivo, po.
Data set [7] has as its system Rattus norvegicus. The data set can be described thus: Apparent terminal half life as total radioactivity in female Sprague-Dawley rat plasma at 15 mg/kg, po administered as single dose by LC/MS/MS analysis. It counts as ADME, organism-based. Also on record: dose 15 mg/kg, dosed compound name [14C]Sunitinib, route oral. As to conditions: in vivo. The method in brief: as §1

Data set [8] concerns Adrenal. Description: Drug concentration in female Lister Hooded pigmented rat adrenal assessed as radioactivity per gram of tissue at 20 mg/kg administered as single dose via gastric gavage measured after 24 hrs by autoradiographic analysis. It is filed as ADME, organism-based. Also on record: dose 20 mg/kg, dosed compound name [14C]Sunitinib. As to conditions: in vivo, po. The method, boiled down:
(§2)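 Pigmented Lister Hooded rats, 7-8 weeks old, received [14C]sunitinib L-malate by gavage at 20 mg/kg (15 mg freebase/kg, 100 µCi/kg). One rat per sex was killed by CO2 at each of 24, 72, 168 and 336 h. Carcasses were frozen in solid CO2/hexane and cut into 30 µm sagittal sections, then freeze-dried. Tissue radioactivity was quantified by whole-body autoradiography calibrated against standards by regression (LOQ 0.04–0.06 µg eq/g).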

Data set [9] concerns Small intestine. Description: Drug concentration in male albino rat small intestine assessed as radioactivity per gram of tissue at 20 mg/kg administered as single dose via gastric gavage measured after 6 hrs by autoradiographic analysis. It is filed as ADME, organism-based. On the set-up: dose 20 mg/kg, dosed compound name [14C]Sunitinib. To be noted: in vivo, po.
Another data set relates to Cynomolgus monkey. The data set can be described thus: Total drug recovery in female cynomolgus monkey at 6 mg/kg, po administered as single dose during 0 to 336 hrs by liquid scintillation counting. On the set-up: dose 6 mg/kg, dosed compound name [14C]Sunitinib, route oral. To be noted: in vivo. It is filed as ADME, organism-based, Macaca fascicularis.
Data set [10] has as its system Zone of skin. Description: Drug concentration in female Lister Hooded pigmented rat abdomen skin assessed as radioactivity per gram of tissue at 20 mg/kg administered as single dose via gastric gavage measured after 336 hrs by autoradiographic analysis. It counts as ADME, organism-based. On the set-up: dose 20 mg/kg, dosed compound name [14C]Sunitinib. As to conditions: in vivo, po. The method in brief:
as §2

For another data set, the system named is Heart. The data set can be described thus: Drug concentration in male albino rat heart assessed as radioactivity per gram of tissue at 20 mg/kg administered as single dose via gastric gavage measured after 24 hrs by autoradiographic analysis. It counts as ADME, organism-based. Also on record: dose 20 mg/kg, dosed compound name [14C]Sunitinib. As to conditions: in vivo, po.

Data set [11] in a line: Drug recovery in urine of male cynomolgus monkey at 6 mg/kg, po administered as single dose during 0 to 336 hrs by liquid scintillation counting. On the set-up: dose 6 mg/kg, dosed compound name [14C]Sunitinib, route oral. It is filed as ADME, organism-based, Macaca fascicularis. As to conditions: in vivo.
Data set [12] has as its system Adrenal. The data set can be described thus: Drug concentration in female albino rat adrenal assessed as radioactivity per gram of tissue at 20 mg/kg administered as single dose via gastric gavage measured after 168 hrs by autoradiographic analysis. It is filed as ADME, organism-based. On the set-up: dose 20 mg/kg, dosed compound name [14C]Sunitinib. To be noted: in vivo, po. The method in brief:
(§3)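 Sprague Dawley (albino) rats, ca 7-8 weeks old, received a single gastric-gavage dose of [14C]sunitinib L-malate at 20 mg/kg (15 mg freebase/kg, 100 µCi/kg). One animal per sex killed by CO2 at 3, 6, 24, 72 and 168 h, then frozen in CO2/hexane. 30 µm sagittal sections were cut and freeze-dried. Radioactivity per gram quantified by whole-body autoradiography using regression against standards. LOQ 0.04–0.06 µg freebase equiv/g.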

Data set [13] in a line: Drug concentration in male albino rat testis assessed as radioactivity per gram of tissue at 20 mg/kg administered as single dose via gastric gavage measured after 3 hrs by autoradiographic analysis. On the set-up: dose 20 mg/kg, dosed compound name [14C]Sunitinib. It is filed as ADME, organism-based. To be noted: in vivo, po.
For another data set, the system named is Large intestine. Description: Drug concentration in female albino rat large intestine assessed as radioactivity per gram of tissue at 20 mg/kg administered as single dose via gastric gavage measured after 6 hrs by autoradiographic analysis. It is filed as ADME, organism-based. On the set-up: dose 20 mg/kg, dosed compound name [14C]Sunitinib. As to conditions: in vivo, po. The method, boiled down: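 Sprague Dawley albino rats, ca 7-8 weeks old, dosed once by gastric gavage with [14C]sunitinib L-malate (15 mg freebase/kg, 100 µCi/kg). One male and one female killed by CO2 at 3, 6, 24, 72 and 168 h. Carcasses frozen in solid CO2/hexane, embedded and cut into 30 µm sagittal sections, then freeze-dried. Radioactivity quantified by whole-body autoradiography against standards by regression, background subtracted.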

The nature of data set [14]: Drug concentration in female albino rat thyroid gland assessed as radioactivity per gram of tissue at 20 mg/kg administered as single dose via gastric gavage measured after 72 hrs by autoradiographic analysis. It counts as ADME, organism-based. Also on record: dose 20 mg/kg, dosed compound name [14C]Sunitinib. To be noted: in vivo, po.
The nature of data set [15]: Drug concentration in female albino rat salivary gland assessed as radioactivity per gram of tissue at 20 mg/kg administered as single dose via gastric gavage measured after 6 hrs by autoradiographic analysis. On the set-up: dose 20 mg/kg, dosed compound name [14C]Sunitinib. It counts as ADME, organism-based. To be noted: in vivo, po.
For another data set, the system named is Pancreas. Description: Drug concentration in female albino rat pancreas assessed as radioactivity per gram of tissue at 20 mg/kg administered as single dose via gastric gavage measured after 6 hrs by autoradiographic analysis. It counts as ADME, organism-based. On the set-up: dose 20 mg/kg, dosed compound name [14C]Sunitinib. As to conditions: in vivo, po. The method, boiled down: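 Sprague Dawley (albino) and Lister Hooded (pigmented) rats, ca 7-8 weeks old, 179-310 g, acclimated 7 days. Single gavage dose of [14C]sunitinib L-malate (15 mg freebase/kg, 100 µCi/kg). One male and one female killed by CO2 per time point: albino at 3, 6, 24, 72, 168 h; pigmented at 24, 72, 168, 336 h. Carcasses frozen in solid CO2/hexane, 30 µm sagittal sections freeze-dried. Tissue radioactivity read by quantitative whole-body autoradiography against regression of standards, mean background subtracted.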

Data set [16] relates to Zone of skin. Description: Drug concentration in female albino rat abdomen skin assessed as radioactivity per gram of tissue at 20 mg/kg administered as single dose via gastric gavage measured after 168 hrs by autoradiographic analysis. It is filed as ADME, organism-based. Also on record: dose 20 mg/kg, dosed compound name [14C]Sunitinib. As to conditions: in vivo, po. The method, boiled down:
as §3

Data set [17] deals with Adrenal. Description: Drug concentration in male Lister Hooded pigmented rat adrenal assessed as radioactivity per gram of tissue at 20 mg/kg administered as single dose via gastric gavage measured after 24 hrs by autoradiographic analysis. It is filed as ADME, organism-based. Also on record: dose 20 mg/kg, dosed compound name [14C]Sunitinib. To be noted: in vivo, po.

Drawing on ChEMBL document CHEMBL3525900, “Pharmacokinetics, distribution, and metabolism of [14C]sunitinib in rats, monkeys, and humans” (Drug Metab Dispos, 2012), this text covers Cmax, Radiolabel recovery and t1/2 lambda z for one compound.

Regarding `CCN(CC)CCNC(=O)c1c(C)[nH]c(/[14CH]=C2\C(=O)Nc3ccc(F)cc32)c1C.O=C(O)C[C@H](O)C(=O)O`, the Cmax in the data set on Rattus norvegicus [1] was 2148 ngequiv/ml. Further, the Radiolabel recovery was found to be 0.19 ugequiv in the data set with Kidney; 0.96 ugequiv in data set [2]; 0.06 ugequiv in the data set on Liver; 87.3% in [3]; 0.06 ugequiv with Small intestine [4]; 7.84 ugequiv in [5]. In addition, the Radiolabel recovery in data set [6] turned out to be 2.27 ugequiv; in the data set on Adrenal [8] it was 3.59 ugequiv; with Small intestine [9], 5.54 ugequiv; in the data set on Cynomolgus monkey, 90.7%; with Zone of skin [10], 0.36 ugequiv; with Heart it was 0.36 ugequiv. Besides, the Radiolabel recovery turned out to be 4.8% in [11]; 0.33 ugequiv in the data set on Adrenal [12]; 0.79 ugequiv in data set [13]; 7.43 ugequiv with Large intestine; 0.26 ugequiv in [14]; 23.1 ugequiv in data set [15]. Further, the Radiolabel recovery in the data set with Pancreas was 11.3 ugequiv; with Zone of skin [16], 0.26 ugequiv; with Adrenal [17], 4.3 ugequiv. For the same compound, in the data set on Rattus norvegicus [7], the t1/2 lambda z was found to be 9 h.
